ChEMBL document CHEMBL3632544, “Acyl dihydropyrazolo[1,5-a]pyrimidinones as metabotropic glutamate receptor 5 positive allosteric modulators” (Bioorg Med Chem Lett, 2015)
Values after ≈ are worked out from the molar mass of the structure shown.

How the values were obtained:
Rattus norvegicus [1] = experiment: Toxicity in Sprague-Dawley rat assessed as decreased motor coordination at 56.6 mg/kg, po; type: organism-based; conditions: in vivo
Summary of the method: (§1)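 Rats dosed orally at 56.6 mg/kg and observed over 6.0 h. Behavior scored on a modified Racine scale, including motor activity and coordination. Brain concentration measured.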

[2] = biological target: Metabotropic glutamate receptor 3 (Homo sapiens, UniProt Q14832); experiment: Positive allosteric modulation of mGlu3 receptor (unknown origin) relative to control
Chain of Metabotropic glutamate receptor 3 (Q14832 whole entry): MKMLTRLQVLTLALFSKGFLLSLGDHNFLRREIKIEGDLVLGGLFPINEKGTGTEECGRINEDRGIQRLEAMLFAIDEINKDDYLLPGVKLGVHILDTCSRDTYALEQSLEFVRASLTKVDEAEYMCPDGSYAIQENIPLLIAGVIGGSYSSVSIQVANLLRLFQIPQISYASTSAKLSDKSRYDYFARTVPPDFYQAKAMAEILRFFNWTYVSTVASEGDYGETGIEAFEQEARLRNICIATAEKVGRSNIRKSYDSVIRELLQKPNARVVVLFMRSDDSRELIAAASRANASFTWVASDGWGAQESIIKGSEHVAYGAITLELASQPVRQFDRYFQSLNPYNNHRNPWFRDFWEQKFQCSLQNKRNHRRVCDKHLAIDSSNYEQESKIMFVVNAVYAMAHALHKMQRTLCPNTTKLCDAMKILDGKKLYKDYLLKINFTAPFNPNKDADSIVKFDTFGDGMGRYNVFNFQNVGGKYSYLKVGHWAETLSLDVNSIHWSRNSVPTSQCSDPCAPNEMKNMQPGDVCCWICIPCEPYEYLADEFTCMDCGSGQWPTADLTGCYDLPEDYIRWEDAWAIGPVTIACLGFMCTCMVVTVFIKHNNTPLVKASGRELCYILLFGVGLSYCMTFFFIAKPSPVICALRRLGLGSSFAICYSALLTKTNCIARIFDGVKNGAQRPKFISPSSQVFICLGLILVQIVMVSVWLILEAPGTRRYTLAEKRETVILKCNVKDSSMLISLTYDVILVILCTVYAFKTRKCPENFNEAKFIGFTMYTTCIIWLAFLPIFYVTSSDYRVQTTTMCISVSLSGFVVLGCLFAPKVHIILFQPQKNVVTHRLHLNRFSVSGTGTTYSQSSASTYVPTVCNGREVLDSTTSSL

[3] = biological target: Metabotropic glutamate receptor 4 (Homo sapiens, UniProt Q14833); experiment: Positive allosteric modulation of mGlu4 receptor (unknown origin) relative to control
[4] = Stability in beta cyclodextrin at pH 6 upto 5 days; type: physicochemical; conditions: buffer, pH 6, 120 h
Summary of the method: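 Stability of the compound formulated at 4 mg/mL in 20% β-cyclodextrin vehicle, pH 6, monitored for up to five days; percent decomposition of the amide determined.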

Plasma [5] = experiment: Fraction unbound in human plasma; type: ADME, cell-free
Summary of the method: (§2)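 Plasma protein binding measured in human and rat plasma; readout is fraction unbound.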

Cytochrome P450 1A2 = biological target: T1, Cytochrome P450 1A2 (Homo sapiens, UniProt P05177); experiment: Inhibition of CYP1A2 (unknown origin); type: ADME
T1 sequence (P05177 whole entry): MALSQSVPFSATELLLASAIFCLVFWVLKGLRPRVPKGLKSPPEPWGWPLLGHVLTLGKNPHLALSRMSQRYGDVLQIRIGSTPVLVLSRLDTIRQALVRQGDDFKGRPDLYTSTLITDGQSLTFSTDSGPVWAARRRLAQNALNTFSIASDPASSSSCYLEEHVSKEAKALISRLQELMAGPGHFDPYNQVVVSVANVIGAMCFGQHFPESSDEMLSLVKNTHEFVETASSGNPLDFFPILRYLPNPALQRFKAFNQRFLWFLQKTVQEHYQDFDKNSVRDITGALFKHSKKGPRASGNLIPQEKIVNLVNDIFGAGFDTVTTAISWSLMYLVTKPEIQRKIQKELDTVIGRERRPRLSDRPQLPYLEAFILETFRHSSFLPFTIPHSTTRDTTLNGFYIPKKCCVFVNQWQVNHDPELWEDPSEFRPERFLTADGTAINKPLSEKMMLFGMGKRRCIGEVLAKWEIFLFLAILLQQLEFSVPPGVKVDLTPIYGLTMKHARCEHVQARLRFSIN

Rattus norvegicus [6] = experiment: Toxicity in Sprague-Dawley rat assessed as alteration in behavior across 30 distinct autonomic and somatomotor endpoints at 30 mg/kg, po; type: organism-based; conditions: in vivo
Summary of the method: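 Modified Irwin screen in rats given a single 30 mg/kg oral dose; 30 autonomic and somatomotor endpoints scored for behavioral change; brain concentration sampled 1.0 h post-dose.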

[7] = Solubility in simulated gastric fluid; type: ADME; conditions: simulated gi fluid
Summary of the method: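 Solubility measured in simulated gastric fluid at 37 °C over 1 h; compound stability was assessed in parallel.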

Brain [8] = experiment: Fraction unbound in rat brain; type: ADME, tissue-based
Summary of the method: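 Rat brain unbound fraction obtained from a brain homogenate binding assay.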

[9] = Cmax in dog at 1 mg/kg, iv and 5 mg/kg, po; type: ADME, organism-based, Canis lupus familiaris; conditions: in vivo
Brain [10] = experiment: Drug concentration in Sprague-Dawley rat brain at 56.6 mg/kg, po; type: ADME, organism-based; conditions: in vivo, read-out: Drug uptake
Plasma [11] = experiment: Stability in rat plasma after 4 hrs; type: ADME, cell-free
Summary of the method: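 Compound incubated in rat plasma at 37 °C for 4 h; stability assessed.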

[12] = Stability in simulated gastric fluid for 1 hr; type: physicochemical; conditions: simulated gi fluid
Summary of the method: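 Incubation in simulated gastric fluid at 37 °C for 1 h; decomposition of the external amide assessed.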

Cytochrome P450 2D6 = Cytochrome P450 2D6 (Homo sapiens, UniProt P10635); experiment: Inhibition of CYP2D6 (unknown origin); type: ADME
Cytochrome P450 3A4 = Cytochrome P450 3A4 (Homo sapiens, UniProt P08684); experiment: Inhibition of CYP3A4 (unknown origin); type: ADME
Rattus norvegicus [13] = experiment: Oral bioavailability in Sprague-Dawley rat at 10 mg/kg; type: ADME, organism-based; conditions: in vivo
Summary of the method: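 Male Sprague-Dawley rats were dosed orally at 10 mg/kg in 20% β-CD (1 mg/mL) and sampled over 8 h. Cmax, Tmax and AUC0-8h were determined, and absolute %F was calculated against a discrete IV study.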

[14] = biological target: Metabotropic glutamate receptor 5 (Rattus norvegicus) (UniProt P31424); experiment: Positive allosteric modulation of mGlu5 in rat astrocytes relative to glutamate; type: cell-based
Chain of Metabotropic glutamate receptor 5 (Rattus norvegicus) (P31424 21-1203 limits assumed): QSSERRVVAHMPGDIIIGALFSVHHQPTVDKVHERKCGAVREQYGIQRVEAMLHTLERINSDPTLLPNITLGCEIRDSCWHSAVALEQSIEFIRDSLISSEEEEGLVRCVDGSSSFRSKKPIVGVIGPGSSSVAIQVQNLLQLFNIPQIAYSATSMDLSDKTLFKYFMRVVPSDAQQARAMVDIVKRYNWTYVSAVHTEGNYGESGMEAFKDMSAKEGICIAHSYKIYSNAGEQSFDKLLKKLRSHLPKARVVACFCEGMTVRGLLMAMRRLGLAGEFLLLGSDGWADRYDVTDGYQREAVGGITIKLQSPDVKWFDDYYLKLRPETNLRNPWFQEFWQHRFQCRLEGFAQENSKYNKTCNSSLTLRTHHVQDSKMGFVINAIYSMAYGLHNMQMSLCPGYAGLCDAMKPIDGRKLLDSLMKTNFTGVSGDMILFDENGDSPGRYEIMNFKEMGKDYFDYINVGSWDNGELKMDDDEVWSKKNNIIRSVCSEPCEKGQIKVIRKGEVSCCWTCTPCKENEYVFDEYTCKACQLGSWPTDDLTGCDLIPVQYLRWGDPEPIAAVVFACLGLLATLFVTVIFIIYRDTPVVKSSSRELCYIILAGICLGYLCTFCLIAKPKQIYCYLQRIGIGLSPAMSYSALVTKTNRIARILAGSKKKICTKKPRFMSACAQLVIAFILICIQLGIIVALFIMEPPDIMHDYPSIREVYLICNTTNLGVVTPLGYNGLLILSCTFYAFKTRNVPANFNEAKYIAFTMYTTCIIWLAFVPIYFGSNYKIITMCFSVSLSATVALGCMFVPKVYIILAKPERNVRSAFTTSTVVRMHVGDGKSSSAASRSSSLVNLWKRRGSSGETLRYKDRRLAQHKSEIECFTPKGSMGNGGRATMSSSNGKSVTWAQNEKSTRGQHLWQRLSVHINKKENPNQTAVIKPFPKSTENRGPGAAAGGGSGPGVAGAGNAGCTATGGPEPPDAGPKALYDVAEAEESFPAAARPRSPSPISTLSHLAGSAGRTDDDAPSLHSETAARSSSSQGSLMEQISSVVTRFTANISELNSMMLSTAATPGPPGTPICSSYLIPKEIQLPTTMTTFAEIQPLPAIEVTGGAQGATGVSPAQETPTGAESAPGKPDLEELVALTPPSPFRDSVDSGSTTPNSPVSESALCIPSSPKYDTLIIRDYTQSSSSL

[15] = biological target: Metabotropic glutamate receptor 2 (Homo sapiens, UniProt Q14416); experiment: Positive allosteric modulation of mGlu2 receptor (unknown origin) relative to control
[16] = biological target: T2, Metabotropic glutamate receptor 5 (Homo sapiens, UniProt P41594); experiment: Positive allosteric modulation of human mGlu5 expressed in HEK293 cells assessed as calcium mobilization; type: functional, cell-based; conditions: read-out: EC50
Summary of the method: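 Calcium mobilization read-out in HEK293 cells stably expressing human mGlu5; PAM EC50 and efficacy as % of maximal glutamate response. Mean±SEM of three or more independent determinations, each in triplicate.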
Target sequence in this assay (P41594 whole entry): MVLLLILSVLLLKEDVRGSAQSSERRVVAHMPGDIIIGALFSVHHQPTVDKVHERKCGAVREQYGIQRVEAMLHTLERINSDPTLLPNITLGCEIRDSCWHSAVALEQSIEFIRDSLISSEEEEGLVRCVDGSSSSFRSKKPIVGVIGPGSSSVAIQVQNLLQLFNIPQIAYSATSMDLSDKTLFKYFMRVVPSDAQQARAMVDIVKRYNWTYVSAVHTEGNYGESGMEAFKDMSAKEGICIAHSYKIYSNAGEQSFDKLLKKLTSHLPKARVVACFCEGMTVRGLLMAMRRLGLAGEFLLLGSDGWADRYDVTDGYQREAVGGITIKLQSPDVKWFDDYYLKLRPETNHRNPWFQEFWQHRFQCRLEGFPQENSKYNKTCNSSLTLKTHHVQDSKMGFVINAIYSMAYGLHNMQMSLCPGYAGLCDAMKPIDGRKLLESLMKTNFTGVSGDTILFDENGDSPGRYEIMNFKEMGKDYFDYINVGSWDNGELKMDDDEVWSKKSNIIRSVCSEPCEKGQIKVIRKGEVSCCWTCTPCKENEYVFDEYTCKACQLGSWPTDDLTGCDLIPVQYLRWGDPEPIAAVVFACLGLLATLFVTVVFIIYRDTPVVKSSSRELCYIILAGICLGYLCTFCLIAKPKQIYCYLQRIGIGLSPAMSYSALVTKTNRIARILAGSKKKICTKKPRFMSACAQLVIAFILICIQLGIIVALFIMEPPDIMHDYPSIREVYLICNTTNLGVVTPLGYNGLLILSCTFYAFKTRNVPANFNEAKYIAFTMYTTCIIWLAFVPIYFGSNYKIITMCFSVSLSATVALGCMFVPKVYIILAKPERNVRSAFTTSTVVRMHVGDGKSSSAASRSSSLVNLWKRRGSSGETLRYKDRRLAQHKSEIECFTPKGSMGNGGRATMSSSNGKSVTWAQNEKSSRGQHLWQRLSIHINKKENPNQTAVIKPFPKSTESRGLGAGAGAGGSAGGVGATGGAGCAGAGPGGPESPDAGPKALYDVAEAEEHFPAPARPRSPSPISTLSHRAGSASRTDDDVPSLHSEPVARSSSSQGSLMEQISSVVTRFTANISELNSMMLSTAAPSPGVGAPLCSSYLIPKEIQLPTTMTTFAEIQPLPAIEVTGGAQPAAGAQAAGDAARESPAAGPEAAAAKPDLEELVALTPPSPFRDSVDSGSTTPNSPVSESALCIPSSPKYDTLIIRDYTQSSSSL

[17] = Plasma clearance in dog at 1 mg/kg, iv and 5 mg/kg, po; type: ADME, organism-based, Canis lupus familiaris
[18] = Plasma clearance in Sprague-Dawley rat at 2.5 mg/kg, iv and 10 mg/kg, po; type: ADME, organism-based
[19] = AUC in dog plasma at 1 mg/kg, iv and 5 mg/kg, po; type: ADME, organism-based, Canis lupus familiaris
Plasma [20] = experiment: Fraction unbound in rat plasma; type: ADME, cell-free; summary of the method: as §2
Rattus norvegicus [21] = experiment: Inhibition of amphetamine-induced hyperlocomotion in oral-dosed Sprague-Dawley rat assessed as reversal of amphtamine-induced effect drug administered 20 mins prior to 1 mg/kg amphetamine challenge; type: functional; conditions: read-out: MED
Summary of the method: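 Male Sprague-Dawley rats received a single oral screening dose of 10 mg/kg; full dose-response studies were also run (n = 8/group). Readout is % reversal of amphetamine-induced locomotion relative to vehicle control. Terminal brain and plasma levels were sampled at T90.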

[22] = biological target: Metabotropic glutamate receptor 7 (Homo sapiens, UniProt Q14831); experiment: Positive allosteric modulation of mGlu7 receptor (unknown origin) relative to control
[23] = Volume of distribution at steady state in Sprague-Dawley rat at 2.5 mg/kg, iv and 10 mg/kg, po; type: ADME, organism-based; conditions: in vivo, read-out: Vdss
Cytochrome P450 2C9 = Cytochrome P450 2C9 (Homo sapiens, UniProt P11712); experiment: Inhibition of CYP2C9 (unknown origin); type: ADME
Chain of Cytochrome P450 2C9 (P11712 whole entry): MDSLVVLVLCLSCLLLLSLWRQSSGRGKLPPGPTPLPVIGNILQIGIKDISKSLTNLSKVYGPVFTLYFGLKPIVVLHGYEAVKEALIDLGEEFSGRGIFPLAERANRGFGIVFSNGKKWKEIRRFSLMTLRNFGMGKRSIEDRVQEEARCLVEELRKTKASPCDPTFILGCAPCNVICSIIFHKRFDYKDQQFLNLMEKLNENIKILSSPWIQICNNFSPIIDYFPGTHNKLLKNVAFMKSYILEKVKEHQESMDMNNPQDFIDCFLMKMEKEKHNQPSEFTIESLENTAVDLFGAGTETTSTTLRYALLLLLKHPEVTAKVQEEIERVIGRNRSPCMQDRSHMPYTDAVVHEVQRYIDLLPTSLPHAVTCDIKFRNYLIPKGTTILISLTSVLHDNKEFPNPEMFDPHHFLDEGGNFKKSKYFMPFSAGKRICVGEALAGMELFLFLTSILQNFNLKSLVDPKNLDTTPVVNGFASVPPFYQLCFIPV

Rattus norvegicus [24] = experiment: Toxicity in Sprague-Dawley rat assessed as decreased motor activity at 56.6 mg/kg, po; type: organism-based; conditions: in vivo; summary of the method: as §1
[25] = Oral bioavailability in dog at 5 mg/kg; type: ADME, organism-based, Canis lupus familiaris; conditions: in vivo
[26] = Plasma clearance in Sprague-Dawley rat at 0.2 mg/kg, iv; type: ADME, organism-based
[27] = AUC (0 to 8 hrs) in Sprague-Dawley rat plasma at 2.5 mg/kg, iv and 10 mg/kg, po; type: ADME, organism-based
Summary of the method: (§3)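 Discrete PK in male Sprague-Dawley rats. Oral arm: 10 mg/kg PO in 20% β-CD at 1 mg/mL. Plasma sampled to 8 h, giving Cmax, Tmax and AUC0-8h. Absolute oral bioavailability derived against the IV arm.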

[28] = Drug concentration in Sprague-Dawley rat brain at 30 mg/kg, po after 1 hr; type: ADME, organism-based; conditions: read-out: Drug uptake
Summary of the method: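 Rat modified Irwin study: single 30 mg/kg PO dose, with behaviour scored across 30 autonomic and somatomotor endpoints. Brain concentration measured 1.0 h post-dose. Unbound brain level estimated.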

[29] = biological target: Metabotropic glutamate receptor 5 (Rattus norvegicus) (UniProt P31424); experiment: Positive allosteric modulation of rat mGlu5 assessed as calcium mobilization by cell-based assay relative to glutamate; type: functional
[30] = biological target: Metabotropic glutamate receptor 1 (Homo sapiens, UniProt Q13255); experiment: Positive allosteric modulation of mGlu1 receptor (unknown origin) relative to control
Rattus norvegicus [31] = experiment: Cmax in Sprague-Dawley rat at 2.5 mg/kg, iv and 10 mg/kg, po; type: ADME, organism-based; conditions: in vivo; summary of the method: as §3
[32] = biological target: T2, Metabotropic glutamate receptor 5; experiment: Positive allosteric modulation of human mGlu5 expressed in HEK293 cells assessed as calcium mobilization relative to glutamate; type: functional, cell-based
Summary of the method: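 Calcium mobilization in HEK293 cells expressing human mGlu5, reported as EC50 and % Glu Max. Mean±SEM of three or more independent determinations, each run in triplicate.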
Target sequence in this assay (P41594 21-1212 limits assumed): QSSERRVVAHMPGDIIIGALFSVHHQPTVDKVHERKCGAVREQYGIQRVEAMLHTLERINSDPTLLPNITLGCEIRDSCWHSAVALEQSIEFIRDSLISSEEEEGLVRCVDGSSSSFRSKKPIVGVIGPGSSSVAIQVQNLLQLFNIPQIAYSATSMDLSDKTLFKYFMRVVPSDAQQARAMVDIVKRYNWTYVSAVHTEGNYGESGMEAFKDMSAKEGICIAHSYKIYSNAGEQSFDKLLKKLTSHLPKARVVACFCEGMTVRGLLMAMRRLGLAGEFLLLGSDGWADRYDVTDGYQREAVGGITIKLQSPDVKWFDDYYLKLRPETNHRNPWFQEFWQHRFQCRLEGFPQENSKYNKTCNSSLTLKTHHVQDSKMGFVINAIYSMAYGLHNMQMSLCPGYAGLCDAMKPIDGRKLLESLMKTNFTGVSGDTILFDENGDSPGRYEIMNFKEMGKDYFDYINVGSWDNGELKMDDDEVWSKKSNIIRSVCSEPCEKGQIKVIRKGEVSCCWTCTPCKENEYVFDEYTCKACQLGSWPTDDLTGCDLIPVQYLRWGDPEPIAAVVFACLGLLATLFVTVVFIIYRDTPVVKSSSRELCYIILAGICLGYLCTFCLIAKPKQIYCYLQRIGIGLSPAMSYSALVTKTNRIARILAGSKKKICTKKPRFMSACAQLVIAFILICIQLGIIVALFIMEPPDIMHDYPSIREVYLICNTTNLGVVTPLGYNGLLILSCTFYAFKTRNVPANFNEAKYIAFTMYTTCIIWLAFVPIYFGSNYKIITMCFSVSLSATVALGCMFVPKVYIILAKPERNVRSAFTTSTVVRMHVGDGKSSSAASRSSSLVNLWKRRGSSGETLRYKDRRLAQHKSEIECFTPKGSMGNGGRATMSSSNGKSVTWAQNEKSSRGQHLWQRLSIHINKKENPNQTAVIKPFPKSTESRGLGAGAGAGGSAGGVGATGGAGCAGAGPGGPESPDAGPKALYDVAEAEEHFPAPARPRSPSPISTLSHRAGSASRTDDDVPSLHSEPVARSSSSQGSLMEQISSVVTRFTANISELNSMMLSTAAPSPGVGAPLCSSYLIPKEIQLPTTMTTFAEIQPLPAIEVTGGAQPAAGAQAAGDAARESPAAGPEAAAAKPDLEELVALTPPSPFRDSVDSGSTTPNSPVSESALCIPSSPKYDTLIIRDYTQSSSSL

[33] = Volume of distribution at steady state in dog at 1 mg/kg, iv and 5 mg/kg, po; type: ADME, organism-based, Canis lupus familiaris; conditions: in vivo, read-out: Vdss
[34] = biological target: Metabotropic glutamate receptor 5 (Rattus norvegicus, UniProt P31424); experiment: Positive allosteric modulation of rat mGlu5 assessed as calcium mobilization by cell-based assay; type: functional
[35] = Elimination half life in Sprague-Dawley rat at 2.5 mg/kg, iv and 10 mg/kg, po; type: ADME, organism-based; conditions: in vivo, read-out: beta t1/2 (converted); summary of the method: as §3
[36] = biological target: Metabotropic glutamate receptor 8 (Homo sapiens, UniProt O00222); experiment: Positive allosteric modulation of mGlu8 receptor (unknown origin) relative to control
[37] = biological target: Metabotropic glutamate receptor 6 (Homo sapiens, UniProt O15303); experiment: Positive allosteric modulation of mGlu6 receptor (unknown origin) relative to control
[38] = Elimination half life in dog at 1 mg/kg, iv and 5 mg/kg, po; type: ADME, organism-based, Canis lupus familiaris; conditions: in vivo

**Q.** What does the source list for CC(=O)N1CCCn2nc(COc3ccccc3)cc21?
**A.** Activity (Rattus norvegicus [1]): Toxic; EC50 [2]: > 10 µM; EC50 [3]: > 10 µM; Stability [4]: Stable; Fu (Plasma [5]): 0.26; IC50 (Cytochrome P450 1A2): > 30 µM; Activity (Rattus norvegicus [6]): Non-toxic; solubility [7]: 315 µg/mL (≈ 1160 µM); Fu (Brain [8]): 0.51; Cmax [9]: < 0.1 µM; concentration (Brain [10]): 113 µM; Stability (Plasma [11]): Stable; Stability [12]: Stable; IC50 (Cytochrome P450 2D6): > 30 µM; IC50 (Cytochrome P450 3A4): > 30 µM; F (Rattus norvegicus [13]): 29%; %max [14]: 57%; EC50 [15]: > 10 µM; EC50 [16]: 0.36 µM; clearance [17]: 37 mL/min/kg; clearance [18]: 54 mL/min/kg; AUC [19]: 0.1 µM·h; Fu (Plasma [20]): 0.37; minimal effective dose (Rattus norvegicus [21]): 3 mg/kg; EC50 [22]: > 10 µM; Vd [23]: 3.9 L/kg; IC50 (Cytochrome P450 2C9): > 30 µM; Activity (Rattus norvegicus [24]): Toxic; bioavailability [25]: < 5%; clearance [26]: 118 mL/min/kg; AUC(0-t) [27]: 3.3 µM·h; concentration at 1 h [28]: 71 µM; %max [29]: 65%; EC50 [30]: > 10 µM; Cmax (Rattus norvegicus [31]): 2.5 µM; %max [32]: 65%; Vd [33]: 1.1 L/kg; EC50 [34]: 0.06 µM; half-life [35]: 6.5 h; EC50 [36]: > 10 µM; EC50 [37]: > 10 µM; half-life [38]: < 0.5 h
